In ChEMBL document CHEMBL4513216, “Probing the Open Global Health Chemical Diversity Library for Multistage-Active Starting Points for Next-Generation Antimalarials” (ACS Infect Dis, 2020):

Experiment: Toxicity liver stage against HepG2, at 10uM
Format: cell-based
Parameters: test concentration 10 uM, cell line HepG2-A16-CD81EGFP
Conditions: human, HepG2-A16-CD81EGFP cells; read-out: INHIBITION
Summary of the method: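 Uninfected HepG2-A16-CD81EGFP cells, 3 × 10^3 per well, 1536-well, plated on prespotted compound at 10 μM final, parasite-free screening media added to match infected plates; puromycin 10 μM positive, DMSO 0.5% negative; run in parallel with 48 h PbLuc assay at 37 °C, 5% CO2; viability by CellTiter-Glo luminescence, normalized to controls.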

Compound	cytotoxicity at 10 µM [%]
CN(C)c1ncccc1CNS(=O)(=O)c1c(F)cccc1F	-9.91
CSCc1noc(CNC(=O)C2CCN(C(C)C)CC2)n1	-2.86
CN(CCS(=O)(=O)c1cc(Cl)ccc1Cl)CC(=O)Nc1ccc(F)cc1	8.9
Cc1nc(CN2CCC23CCN(Cc2ccco2)CC3)cs1	-114
Cc1nc(CN(C)C2CCCN(c3cccnn3)C2)nc2ccccc12 (stereo not given)	-0.164
O=C(c1ccc(O)c(Cl)c1)N1CCN(c2nccs2)CC1	-10.3
NS(=O)(=O)CCCNC(=O)c1cnc(-c2ccsc2)s1	-9.59
CC(CNC(=O)c1nc(N2CCOCC2)ncc1Cl)c1ccccc1 (stereo not given)	0.666
c1cc(CN2CCC3(CC2)CC(N2CCCC2)CO3)co1 (stereo not given)	2.38
O=C(Nc1ccc(CC(=O)N2CCSCC2)cc1)NC1CCCC1	-7.01
Cn1cnc2cc(C(=O)N3CCC(c4ccccc4C(=O)O)C3)cnc21 (stereo not given)	-8.98
CSCc1cccc(S(=O)(=O)N2CCSCC2)c1	14.3
O=C(O)c1cc(S(=O)(=O)Nc2cccc(F)c2F)cc2c1OCCO2	-3.65
COCC(=O)N1CCN(C(=O)NC(C)C)CC2(CC(=O)N(C)C2)C1 (stereo not given)	1.76
CCc1cc(OC)c(OC)cc1C(=O)Nc1cccnc1	4.94
COCCNS(=O)(=O)c1ccc(CNc2ncccc2C#N)cc1	6.47
CC(C)N(C)C(=O)c1ccc(Cl)c(NC(=O)C2CCC2)c1	-2.74
Cc1oncc1C(=O)N1CC[C@H]2CO[C@H](CN3CCCC3)[C@H]2C1	10.8
CNC(=O)C(CC(C)C)NC(=O)c1cccc(-c2n[nH]c(C)n2)c1 (stereo not given)	9.04
Cc1n[nH]c(C)c1CNC(=O)NC1CCCCC1	1.91
CCOC(=O)C1CCN(C(=O)c2cnn(-c3ccc(C)cc3)c2N)CC1	1.84
O=C(NCc1ccccn1)NCc1ccc(Cl)s1	-7.52

Compound	cytotoxicity at 10 µM [%]
Cc1csc(Nc2cc(C3CN(c4ccncn4)C3)nc(C)n2)n1	11.6
Cc1cnn(CCCNCc2csc(COc3ccccc3)n2)c1	5.34
CN(CCC(F)(F)F)Cc1nc2ccccc2c(=O)[nH]1	-5.61
CC(C)N(C)S(=O)(=O)N(Cc1cccs1)Cc1cccs1	-45.2
OCC1(CCOc2ccccc2)CCCN(c2ccc(Cl)cn2)C1 (stereo not given)	7.52
Cc1cc(NCc2cc3n(n2)CCCN(C(=O)C2CCC2)C3)nc(N)n1	-146
C1CCN(CCN2CCCCC2C2OCCO2)CC1 (stereo not given)	3.19
CC(C)(C)C(=O)NCCCn1cncn1	-9.46
Cc1cc(C)n(CC2CCCCN2CC(=O)Nc2nnc(C)s2)n1 (stereo not given)	0.668
CC(C)=CCN1CCN(C(=O)C2CC2)CC1	6.64
O=C(Nc1cnc(C2CC2)nc1)N1CCC(CN2CCCC2)C1 (stereo not given)	18.8
O=C(c1cccc(Cl)c1)N1CC[C@H]2[C@H]1CCN2CC1CCOCC1	-0.696
NC(=O)C1CCCN1c1cc(N2CCc3ccccc3C2)ncn1 (stereo not given)	-0.918
CCC(=O)N1CCC(c2ncc(C(=O)Nc3ccccc3)c(C)n2)C1 (stereo not given)	6.96
CCN(CC1CCCN(CCc2cccc(OC)c2)C1)C(=O)CSC (stereo not given)	8.76
Cc1csc(N2CCCN(C(=O)Cn3cncn3)CC2)n1	-3.27
COc1ccc(C)cc1C(C)NC(=O)NCCCn1cncn1 (stereo not given)	2.62
CC(C)NC(=O)CCNC(=O)Nc1cnn(-c2ccccc2Cl)c1	1.75
COc1ccc(-c2cccc(-c3ccn(CCN(C)C)n3)c2)nn1	-1.39
COc1ccccc1-c1nc(C(=O)N(C)C)n2ccncc12	12.6
O=C(c1ccc(O)cn1)N1CCOC(c2ccc(Cl)c(Cl)c2)C1 (stereo not given)	-4.57
CC1CN(Cc2nc(Cc3ccccc3F)no2)CCN1C (stereo not given)	-7.44

Compound	cytotoxicity at 10 µM [%]
CC(C)n1ccnc1C1CCCN(c2ccncc2F)C1 (stereo not given)	-4.96
COc1ccc(F)cc1CSCC(=O)N(CCC#N)CCC#N	0.0531
Cc1cccc(C(=O)N2C[C@@H](OCc3cccnc3)[C@H]3OCCC[C@@H]32)n1	-1.75
CCc1nccn1C1CCCN(C(=O)c2cc[nH]n2)C1 (stereo not given)	4.54
COc1cc2ncn(CC(=O)NCCCN(C)C)c(=O)c2cc1OC	10
Cc1ccoc1C1=NNC(=CN2CCn3c(nnc3C3CC3)C2)O1	7.65
Cc1noc(C)c1CN1Cc2ccnn2CC(C(=O)NCC2CC2)C1 (stereo not given)	-69.2
Cn1ccc(CN2CCCC(CNS(C)(=O)=O)C2)cc1=O (stereo not given)	9.31
Cc1cc(C2CCC2)nc(NCCC23CCCN2CCC3)n1	0.414
CC(=O)Nc1nc(CNc2ccccc2CCC(F)(F)F)cs1	27.9
Cc1ncc(CN(C)Cn2nc(-c3ccccc3)oc2=O)s1	-2.81
CN1CCN(C2CCN(Cc3noc(-c4ccccc4)n3)CC2)C1=O	9.5
O=C(CSc1nc2c(cnn2CCO)c(=O)[nH]1)N1CCCCCC1	-15.4
CC(=O)N1CCCC2(CN(Cc3ccncc3)CCO2)C1 (stereo not given)	7.22
Cc1oncc1C(=O)N1CC[C@H]2[C@H](C[C@@H](CN(C)C)N2CC2CC2)C1	2.84
COCCN1CCCC1c1nccnc1Nc1nccs1 (stereo not given)	-7.55
COc1cc(C(C#N)NC(=O)CC2=CCCCC2)cc(OC)c1OC (stereo not given)	3.2
COCC(=O)N1CCN(S(=O)(=O)c2cccs2)[C@H]2CS(=O)(=O)C[C@H]21	1.44
CCOC(=O)Cc1cs/c(=N/C(=O)COc2cnc(C)cc2O)[nH]1	4.62
COCCCNC1N=C(n2nc(C)cc2C)Nc2sc3c(c21)CCCC3 (stereo not given)	10.6
Cc1c[nH]c(C2COCCN2C(=O)c2ccc(=O)[nH]n2)n1 (stereo not given)	-8.77
CCS(=O)(=O)N1C[C@@H](O)[C@H](N2CCc3ccccc3C2)C1	-3.63

Compound	cytotoxicity at 10 µM [%]
Cc1ccc(NC(C(N)=O)c2ccc(F)cc2)cc1 (stereo not given)	9.19
COc1ccc2c(ccn2CC(=O)N2CCCC2c2cnn(C)c2)c1 (stereo not given)	3.74
CC(C)CNC(=O)N1C[C@H]2CCN[C@H]2C1	7.12
Cc1ccc2c(c1)C(NC(=O)N(C)C)CC21CCN(CC2CC2)CC1 (stereo not given)	4.44
COc1ccc(CC(=O)N2CC[C@@H](OC)[C@@H]2Cc2cccnc2)cc1	8.48
Cc1nc(O)cc(C2CCN(C(=O)C(C)Cn3nc(C)nc3C)CC2)n1 (stereo not given)	-1.89
CC(C)Nc1nc(O)cc(C2CC(=O)N(Cc3ccccn3)C2)n1 (stereo not given)	-16.9
Cn1ncc2c(=O)[nH]c(CN(Cc3ccco3)C3CCCC3)nc21	20.8
COc1ccccc1OC1CN(C(=O)Cc2c(C)nc(C)[nH]c2=O)C1	-2.9
O=C1OCCN1CCSc1nnnn1CC(F)(F)F	-41.5
COc1cccc(COCC(=O)N2CCN(CC(C)(C)O)CC2)c1	-5.64
Fc1cccc(-c2n[nH]cc2-c2nc(CN3CCOCC3)no2)c1	-7.58
Cc1nc(C)n(CC2CN(Cc3ccccc3C#N)CCO2)n1 (stereo not given)	-8.8
Cc1ccc(CN(Cc2cc(C)no2)C2CC2)cc1	-5.17
Cc1n[nH]c(C)c1CC(=O)N1CC[C@@](C)(O)[C@@H](Cc2ccccc2)C1	5.94
CCN1CCN(C(=O)c2cnc3c(cnn3C3CCCC3)c2)CC1	-14.1
O=C(c1ccco1)N1CC[C@@H]2CN(C3CCOCC3)CCO[C@@H]2C1	-112
CN1CCN(c2ncnc3c2CCN(C(=O)c2cccn2C)CC3)CC1	-71
CN(C)Cc1ccc(NC(=O)c2nccn3ccnc23)cc1	-2.6
Cn1cnc2c1CCN(Cc1nc(-c3ccco3)no1)C2	0.887
CC(C)c1nc(C2CCCN(C(=O)CCn3ccccc3=O)C2)no1 (stereo not given)	-18.4
c1cncc(CN2CCC(NCCc3ccc4c(c3)OCO4)CC2)c1	-9.62

Compound	cytotoxicity at 10 µM [%]
O=C(NCc1ccc2c(c1)OCO2)[C@H]1C=CCN1c1ncccn1	-4.52
CCc1nc(CN(Cc2cccs2)CC2CCCO2)no1 (stereo not given)	2.26
c1csc(CN2C[C@H]3CCC[C@@]3(COCC3CCOCC3)C2)n1	-1.99
CC(C)(C)CN1CCN2C(=O)N(C3CCCCC3)C[C@H]2C1	4.91
CCC(CO)N(Cc1ccco1)C(=O)c1cccnc1NC (stereo not given)	1.64
Cc1noc(C)c1C(=O)N1CCCC(c2cc(C(F)(F)F)[nH]n2)C1 (stereo not given)	-0.855
CC(=O)N1C[C@H]2CCCC(N3CCN(c4ncccn4)CC3)[C@H]2C1 (stereo not given in full)	9.46
COC(CNC(=O)c1ccc[nH]1)c1cccc(Cl)c1 (stereo not given)	-0.23
CN(C)C(=O)C1CCCN1CCCNC(=O)c1cccc2[nH]ncc12 (stereo not given)	-1.07
O=C(Cc1csc(N2CCNC2=O)n1)NC1(c2ccccc2)CCC1	-135
CN1CCN(C[C@@H]2CN(C(=O)NCC3CCCCC3)C[C@@H]2CO)CC1	-9.18
O=C(Nc1ccccc1)N1C2CCC(O)(CC2)C1CO (stereo not given)	-5.2
O=C(c1nnn(-c2ccccc2Cl)c1-c1ccccn1)N1CCSCC1	4.92
CCc1[nH]ncc1C(=O)N1CCOC(c2nc(C)n[nH]2)C1 (stereo not given)	-8.69
Cc1noc(CCNS(=O)(=O)N2CCCC2c2ccco2)n1 (stereo not given)	-6.43
COCC(=O)N1CCC(C)(c2cc(O)[nH]n2)CC1	-6.92
Cc1nn(C)c(N(C)C)c1CNCCC(=O)NC1CCCC1	-3.37
Cc1ccccc1CC1(C(=O)O)CCCN(c2ncccn2)C1 (stereo not given)	1.25
Cc1occc1C(=O)N1CCC2(CCC2NC(=O)c2ccn(C)c2)CC1 (stereo not given)	-1.75
CC(C)(O)CCc1cccc(C(=O)NCCC2=CSC3=NCCCN23)c1	9.17
NC(=O)NC(=O)CCN1CCN(c2nccs2)CC1	-33.6
COc1ccc(CCC(=O)N2CCCC2Cn2cc(C)cn2)cc1F (stereo not given)	2.36
